Assay results pooled from the literature.
Lines come from different studies, so protocols differ.
Target: Dual specificity tyrosine-phosphorylation-regulated kinase 2 (DYRK2, Homo sapiens, UniProt Q92630)
One construct used (Q92630 1-601): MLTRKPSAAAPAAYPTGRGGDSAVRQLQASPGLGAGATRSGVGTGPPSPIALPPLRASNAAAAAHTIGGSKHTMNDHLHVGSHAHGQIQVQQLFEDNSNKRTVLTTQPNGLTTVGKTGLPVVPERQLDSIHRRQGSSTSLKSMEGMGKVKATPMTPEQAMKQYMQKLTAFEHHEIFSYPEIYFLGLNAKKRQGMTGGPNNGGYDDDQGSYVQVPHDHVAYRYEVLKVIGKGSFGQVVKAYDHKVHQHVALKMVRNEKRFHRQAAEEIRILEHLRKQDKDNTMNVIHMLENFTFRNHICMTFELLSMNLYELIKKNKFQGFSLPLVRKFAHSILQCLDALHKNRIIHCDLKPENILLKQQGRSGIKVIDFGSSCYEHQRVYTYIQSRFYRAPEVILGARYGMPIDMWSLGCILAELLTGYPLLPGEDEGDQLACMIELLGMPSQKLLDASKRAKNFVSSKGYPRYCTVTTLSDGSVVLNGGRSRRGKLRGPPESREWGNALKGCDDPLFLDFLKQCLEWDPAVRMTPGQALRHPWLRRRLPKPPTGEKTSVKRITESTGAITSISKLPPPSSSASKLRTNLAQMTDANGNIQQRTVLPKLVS

COc1cc(/C=C/C(=O)CC(=O)/C=C/c2ccc(O)c(OC)c2)ccc1O  activity vs control (enzyme activity, inhibitor; 1 µM): 5%
Cn1cncc1C1=CN(c2ncnc3[nH]cnc23)CCS1  inhibition (enzyme activity, inhibitor, radiometric; 2 µM): 91.2%
O=C(O)c1ccc2c(c1)nc(NCCc1cccc(F)c1)c1ncncc12  remaining activity (enzyme activity, inhibitor, radiometric; 1 µM): 52%
Cc1cc(NC(=O)c2cccc3cc(-c4cccc5[nH]nc(N)c45)ccc23)ccc1F  activity vs control (enzyme activity, inhibitor; 0.1 µM): 98%
COc1cccc(Nc2nc3cc(C(=O)O)ccc3c3cnccc23)c1  remaining activity (enzyme activity, inhibitor, radiometric; 1 µM): 14%
O=C(Nc1cccnn1)N1CC(C/C=C/c2cncc(Oc3ccc(C(F)(F)F)cn3)n2)C1  remaining binding (cell-free assay, competition with immobilised ligand; 1 µM): 81%
CN1CC(Oc2cnc(C#N)cc2-c2ccn3nc(NC(=O)C4CC4)cc3c2)C1  inhibition (enzyme activity, inhibitor; 1 µM): 3%
Cc1cc(NC(=O)c2cccc(S(F)(F)(F)(F)F)c2)cc(-n2ccn3nc(-c4cccnc4)cc23)c1  remaining binding (cell-free assay, competition with immobilised ligand; 1 µM): 100%
Cc1ccc(Nc2nccc(N(C)c3ccc4c(C)n(C)nc4c3)n2)cc1S(N)(=O)=O  inhibition (enzyme activity, inhibitor; 10 µM): -3%
O=C(O)c1ccc2c(c1)nc(Nc1ccc3ccccc3c1)c1ncncc12  remaining activity (enzyme activity, inhibitor, radiometric; 1 µM): 1%
CCN(CC)CCNC(=O)c1c(C)[nH]c(/C=C2\C(=O)Nc3ccc(F)cc32)c1C  inhibition (enzyme activity, inhibitor; 10 µM): 36%
N#CCCc1ccc2c(c1)-c1[nH]c3ccc([N+](=O)[O-])cc3c1CC(=O)N2  remaining signal (cell-free assay; 0.5 µM): 46.8%
O=C(O)c1cc(-c2ccc(C3CCNCC3)cc2)c2ccc(-c3ccc(C(F)(F)F)cc3)cc2c1  remaining binding (cell-free assay, competition with immobilised ligand; 1 µM): 100%
O=C(O)c1ccc2c(c1)nc(NCc1ccccc1)c1ncncc12  remaining activity (enzyme activity, inhibitor, radiometric; 1 µM): 37%
Cn1cnc(Br)c1C1=CN(c2ncnc3[nH]cnc23)CCS1  inhibition (enzyme activity, inhibitor, radiometric; 2 µM): 98.3%
CC/C(=N\NC(=O)NCc1cccc(O)c1)c1ccc(O)c(C)c1O  inhibition (enzyme activity, inhibitor; 0.1 µM): -0.2%
O=C(O)[C@H]1[C@H](Cn2nnc3ccccc3c2=O)CC[C@@H]1C(=O)c1ccc(OCCC2CCOCC2)cc1  remaining binding (cell-free assay, competition with immobilised ligand; 1 µM): 93%
O=C(O)c1ccc2c(c1)nc(Nc1cccc(F)c1)c1ncncc12  remaining activity (enzyme activity, inhibitor, radiometric; 1 µM): 33%
NS(=O)(=O)c1cc(NC(=O)Cc2ccccc2)ccc1Oc1cccc(Cl)c1  remaining binding (cell-free assay, competition with immobilised ligand; 1 µM): 100%
C[S+]([O-])c1ccc(-c2nc(-c3ccncc3)c(-c3ccc(F)cc3)[nH]2)cc1 (stereo not shown)  remaining signal (cell-free assay; 0.5 µM): 98.7%
CCCCN(CCCC)C(=O)CN1C[C@@H](c2cc(OC)c3c(c2)OCO3)[C@H](C(=O)O)[C@H]1CC(C)(C)CCC  remaining binding (cell-free assay, competition with immobilised ligand; 1 µM): 82.9%
O=C(O)c1ccc2c(c1)nc(Nc1ccccc1)c1ncncc12  remaining activity (enzyme activity, inhibitor, radiometric; 1 µM): 54%
FC(F)(F)Oc1cccc(-c2cnc3ccc(-c4ccncc4)nn23)c1  activity vs control (enzyme activity, inhibitor, radiometric; 1 µM): 52%
O=C(O)c1ccc2c(c1)nc(NCc1ccccc1)c1ccncc12  remaining activity (enzyme activity, inhibitor, radiometric; 1 µM): 27%
Cc1cc(C)c(-n2ccn3nc(-c4cccnc4)cc23)cc1NC(=O)c1cc(C#N)cc(S(F)(F)(F)(F)F)c1  remaining binding (cell-free assay, competition with immobilised ligand; 0.1 µM): 82.5%
O=C1Nc2ccc(Cl)cc2C1=Cc1cc(Cl)c(O)c(Cl)c1  remaining signal (cell-free assay; 0.5 µM): 94%
Cc1c(C(=O)O)cc(-c2ccc(C3CCNCC3)cc2)c2ccc(-c3ccc(C(F)(F)F)cc3)cc12  remaining binding (binding, competition with immobilised ligand; 1 µM): 100%
O=C(O)c1ccc2c(c1)nc(Nc1ccc(F)c(Cl)c1)c1ccncc12  remaining activity (enzyme activity, inhibitor, radiometric; 1 µM): 5%
